Test results reported in PMC4102658 (Circulation. Cardiovascular imaging, 2014).

Target: T1, fibrin (Rattus norvegicus, UniProt P02680+P06399+P14480)
T1 sequence (P06399 20-550 isoform P06399-2 limits assumed): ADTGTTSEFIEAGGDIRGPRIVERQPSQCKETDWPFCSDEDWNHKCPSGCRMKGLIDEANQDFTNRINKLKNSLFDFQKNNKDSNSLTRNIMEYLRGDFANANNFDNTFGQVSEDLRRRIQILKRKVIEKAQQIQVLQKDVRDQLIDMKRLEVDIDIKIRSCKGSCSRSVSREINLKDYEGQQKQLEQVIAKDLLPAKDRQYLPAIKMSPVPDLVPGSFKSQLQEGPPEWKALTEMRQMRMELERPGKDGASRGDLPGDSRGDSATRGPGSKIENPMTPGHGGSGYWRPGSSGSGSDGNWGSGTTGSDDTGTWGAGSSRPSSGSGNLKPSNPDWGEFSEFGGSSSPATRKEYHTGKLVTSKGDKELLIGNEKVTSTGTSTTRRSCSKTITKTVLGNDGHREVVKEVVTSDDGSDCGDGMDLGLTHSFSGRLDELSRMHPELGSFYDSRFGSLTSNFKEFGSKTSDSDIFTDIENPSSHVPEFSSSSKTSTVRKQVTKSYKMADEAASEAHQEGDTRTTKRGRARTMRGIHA
T1 sequence (P14480 33-479 limits assumed): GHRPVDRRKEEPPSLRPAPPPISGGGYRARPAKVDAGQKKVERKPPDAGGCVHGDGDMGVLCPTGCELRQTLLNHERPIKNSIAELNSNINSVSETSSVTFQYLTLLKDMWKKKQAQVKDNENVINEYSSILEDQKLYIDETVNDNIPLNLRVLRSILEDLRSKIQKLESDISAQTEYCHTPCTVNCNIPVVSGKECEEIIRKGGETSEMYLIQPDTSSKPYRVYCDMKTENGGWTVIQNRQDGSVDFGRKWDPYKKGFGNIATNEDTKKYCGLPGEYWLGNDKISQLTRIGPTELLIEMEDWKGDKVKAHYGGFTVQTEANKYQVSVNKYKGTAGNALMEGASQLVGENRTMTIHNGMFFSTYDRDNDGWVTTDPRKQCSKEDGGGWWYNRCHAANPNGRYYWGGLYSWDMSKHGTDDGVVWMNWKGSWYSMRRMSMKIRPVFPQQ
T1 sequence (P02680 26-437 isoform P02680-2 limits assumed): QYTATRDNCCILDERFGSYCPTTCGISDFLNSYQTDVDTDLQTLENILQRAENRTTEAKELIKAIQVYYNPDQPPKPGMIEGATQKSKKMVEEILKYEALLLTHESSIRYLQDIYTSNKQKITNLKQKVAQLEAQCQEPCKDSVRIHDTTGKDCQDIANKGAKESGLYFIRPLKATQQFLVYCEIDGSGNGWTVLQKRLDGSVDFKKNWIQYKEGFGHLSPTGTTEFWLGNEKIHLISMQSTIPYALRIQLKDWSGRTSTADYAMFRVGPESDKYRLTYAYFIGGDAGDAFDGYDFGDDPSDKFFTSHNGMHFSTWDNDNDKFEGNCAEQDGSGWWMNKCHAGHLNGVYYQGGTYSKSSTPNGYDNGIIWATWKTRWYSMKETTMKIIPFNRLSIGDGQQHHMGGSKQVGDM
Experiment: brain autoradiography, embolic stroke with rtPA or vehicle
Assay type: in vivo
Conditions: rtPA-treated animals
In short: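 Rats with embolic clot in ICA/MCA got ~300 μCi probe (0.3–0.4 mL, saline flush) 15–30 min after surgery. About 1 h after clot injection they received rtPA (10 mg/kg i.v., 10% bolus, 90% infused over 30 min) or 1 mL saline. Euthanised after 45 min baseline plus 90 min PET. 2 mm brain sections autoradiographed; ipsilateral/contralateral ICA-MCA ROI activity ratio; mean ± S.E.M.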

rtPA: recombinant tissue plasminogen activator (alteplase), thrombolytic treatment
ipsilateral to contralateral ICA-MCA ratio by autoradiography with FBP7: ~1
